Compounds with a hit are over-represented: about 3.5% of the library has one in this group of screens.
TCR CD3 inh – inhibitors of human TCR-CD3 interaction | TAMRA-labeled TCR probe fluorescence, biochemical | 360,000 compounds, 0.37% hits | inhibition, % at 9.4 µM; in the data active = inhibition above about 19%;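 note: recombinant mutant TCR 2C K166C tagged with TAMRA read by polarization; 0% = receptor in buffer alone and 100% = receptor with positive control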
mABHD4 FP – ABHD4 (mouse) inhibition, primary FP screen | 370,000 compounds, 0.54% hits | Q8VD66 | purified mABHD4, FP-Rh probe fluorescence polarization | inhibition, % at 8.92 µM;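 active = inhibition exceeding the mean over every tested compound plus 3 SD, cut at about 30% in these data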;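 note: 0% = plate median of compound wells and 100% = S159A mutant with DMSO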
Target sequence (Q8VD66 whole entry, looked up): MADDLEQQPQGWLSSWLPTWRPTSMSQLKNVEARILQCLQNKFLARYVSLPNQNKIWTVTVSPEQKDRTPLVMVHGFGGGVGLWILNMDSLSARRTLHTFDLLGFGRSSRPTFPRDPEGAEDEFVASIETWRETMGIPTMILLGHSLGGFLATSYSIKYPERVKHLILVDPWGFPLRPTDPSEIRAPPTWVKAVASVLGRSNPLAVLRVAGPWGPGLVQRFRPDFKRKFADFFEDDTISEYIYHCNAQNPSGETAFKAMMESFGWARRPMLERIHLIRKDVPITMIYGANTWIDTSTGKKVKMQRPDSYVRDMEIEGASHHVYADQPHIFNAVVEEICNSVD
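Test system: mABHD4 protein | Buffer or medium: HEPES pH 7.0 buffer, 150 mM NaCl, 0.01% Pluronic F-127 | Probe or stimulus: FP-Rh fluorescent activity-based probe, added after compound pre-incubation | Timing: Pre-incubation 45 min, probe exposure 60 min, at 25 °C | Technique: Fluorescence polarization, excitation 525 nm, emission 598 nm, BODIPY TMR filters | Repeats: Single well per compound (singlicate)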
SIAE inh – inhibitors of human sialic acid acetylesterase SIAE; Q9HAT2; SIAE FP-Rh probe binding, fluorescence polarization; inhibition, % at 9.66 µM; 370,000 compounds, 0.69% hits; AID 1053197;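 active = inhibition above a cutoff: mean of compounds within the control limits plus 3 SD of those, cut at about 17% in these data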;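 note: 0% = plate median of compound wells and 100% = probe without SIAE protein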
PRMT1 inh – blocks human protein arginine methyltransferase 1. inhibition, % at 2.79 µM. Q99873. recombinant PRMT1, activity-based probe fluorescence polarization. AID 652257. 370,000 compounds, 1.3% hits;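 active = inhibition above about 21% made by adding two undisclosed values, limit read from the data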
Target sequence (Q99873 whole entry, looked up): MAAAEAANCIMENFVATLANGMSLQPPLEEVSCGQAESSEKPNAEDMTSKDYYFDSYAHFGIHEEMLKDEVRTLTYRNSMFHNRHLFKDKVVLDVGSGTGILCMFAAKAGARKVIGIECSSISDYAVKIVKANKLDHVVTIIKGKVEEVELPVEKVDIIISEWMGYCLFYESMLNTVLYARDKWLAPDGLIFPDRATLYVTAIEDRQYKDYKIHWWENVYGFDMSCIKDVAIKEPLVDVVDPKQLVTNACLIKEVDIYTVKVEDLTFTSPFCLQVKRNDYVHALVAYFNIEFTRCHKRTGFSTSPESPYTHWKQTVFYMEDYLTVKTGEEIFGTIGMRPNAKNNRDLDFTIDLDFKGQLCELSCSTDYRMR
rCAG RNA binder – binds r(CAG) RNA repeats. inhibition, % at 3 µM. 370,000 compounds, 1.3% hits. AID 651821. r(CAG) RNA repeat, TO-PRO-1 dye displacement fluorescence;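 active = inhibition above the plate cutoff, the mean of all test compounds on that plate plus 3 SD, cut at about 35% in these data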;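 note: 0% = DMSO alone and 100% = 100 µM mitoxantrone as full dye displacement; higher means more dye released from RNA so lower well fluorescence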
HTRA1 inhibitor – blocks human HTRA1 serine peptidase. recombinant HTRA1, FP-rhodamine activity-based probe, fluorescence polarization. AID 504803. 340,000 compounds, 0.5% hits. inhibition, % at 5.96 µM; in the data active = inhibition above about 36%;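 note: 0% = enzyme with DMSO and 100% = wells lacking enzyme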
rCAG bind conf – r(CAG) RNA repeat binding, confirmation; shares compounds with rCAG RNA binder; TO-PRO-1 dye displacement fluorescence; inhibition, % at 3 µM; 4,300 compounds, 70% hits; AID 652065;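 active = inhibition above a per-plate cutoff, the mean inhibition of sample wells plus 3 SD, cut at about 35% in these data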;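 note: loss of TO-PRO-1 fluorescence as compound displaces dye from 1x1 AA loop RNA; 0% = DMSO only wells and 100% = 100 µM mitoxantrone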
DNA CAG counter – counter-screen for rCAG RNA binders: DNA CAG dye complex inhibitors; shares compounds with rCAG RNA binder; d(CAG) DNA oligo TO-PRO-1 dye displacement, fluorescence; inhibition, % at 3 µM; 4,300 compounds, 94% hits; AID 652068;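 active = inhibition above its plate's cutoff, the mean test-well inhibition plus 3 SD, cut at about 4.8% in these data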;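 note: 0% = DNA dye mix with DMSO and 100% = 100 µM mitoxantrone; hits displace the dye from DNA and so lower well fluorescence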
DNA CAG DR – DNA CAG dye complex inhibition, dose response counter-screen; shares compounds with rCAG RNA binder; 250 compounds, 20% hits; IC50, µM; AID 686960; DNA CAG/GTC duplex TO-PRO-1 dye displacement fluorescence; in the data active = IC50 below about 10 µM
Starred values were filed as active, the others as inactive; · = no result given.

SMILES | TCR CD3 inh | mABHD4 FP | SIAE inh | PRMT1 inh | rCAG RNA binder | HTRA1 inhibitor | rCAG bind conf | DNA CAG counter | others
CCOc1ccc(Br)cc1S(=O)(=O)Nc1ccc(Cl)c(S(=O)(=O)N(C)C)c1 | -2 | 14 | -2 | -1 | 36* | -8 | 34 | 9.0*
O=C1OC(c2cccs2)=N/C1=C\c1ccc(-c2ccccc2Cl)o1 | -10 | 3 | -8 | 13 | 40* | -13 | 37* | 16*
Cc1ccc(Cn2nnc3c2-c2ccccc2S(=O)(=O)N(C(C)(C)C)C3)cc1 | · | 1 | 7 | -1 | -1 | · | · | ·
O=c1cc(-c2ccccc2)[nH]n1-c1ccccc1 | 4 | 13 | 11 | 6 | 59* | 1 | 8 | 3
CC(=O)c1cc(-c2cccc(CO)c2)c(=O)n2c1CCC2 | · | 2 | -2 | 2 | 3 | · | · | ·
O=C(Nc1ccc2cn[nH]c2c1)c1c(Cl)cccc1Cl | 2 | -2 | -1 | 7 | 3 | -8 | · | ·
COC(=O)[C@]12C[C@H](CC(=O)NCCC(C)C)C(=O)N(Cc3ccccc3)C1=C[C@H](C(C)(C)C)O[C@@H]2C | 3 | 0 | -4 | -3 | 0 | · | · | ·
CCOC(=O)c1c(NC(=O)C2C3CCC(O3)C2C(=O)O)sc2c1CCCC2 (stereo unspecified) | 13 | 7 | 2 | -2 | 16 | 4 | · | ·
N=C1C2=C3Sc4ccccc4N3CCCC2=NN1c1cccc(S(=O)(=O)O)c1 | -1 | 11 | 1 | 3 | 38* | -3 | 47* | 11*
CCC(C)[C@H](NC(=O)Nc1ccc(C)cc1C)C(=O)O (stereo partly specified) | -1 | 2 | 3 | 0 | 64* | -1 | -1 | -2
Cc1ccc(CSc2nnc(-c3cccc(S(=O)(=O)N4CCOCC4)c3)n2CC(C)C)cc1 | 1 | 1 | 8 | -1 | 49* | -8 | 0 | 0
COC(CNC(=O)[C@H](Cc1ccccc1)NC(C)(C)C(=O)NC1CCCCC1)OC | · | 2 | -1 | -3 | · | · | · | ·
COc1ccc(S(=O)(=O)Nc2c(C(=O)O)[nH]c3ccc(OC)cc23)c(OC)c1 | 6 | 26 | 16 | 11 | 36* | 31 | 24 | 10*
CCCCC[C@@H]1C=C(C(=O)O)[C@H](c2ccc(Br)cc2)N1S(=O)(=O)c1ccc(C)cc1 | 6 | -22 | -10 | 1 | 80* | -56 | 69* | 31*
O=C(CCS(=O)(=O)c1ccccc1)Nc1ccc(F)cc1F | · | -2 | -5 | -2 | 5 | · | · | ·
O=C(NCc1ccc(Cl)cc1)C1CCCN(c2ncccn2)C1 (stereo unspecified) | · | 2 | 0 | 0 | -1 | · | · | ·
NS(=O)(=O)c1cccc(NS(=O)(=O)c2ccc(/C=C/C(=O)OCC(=O)c3ccccc3)cc2)c1 | -4 | -75 | -22 | 9 | 60* | -17 | 54* | 22*
CC(=O)NC(Cc1ccc2c(c1)OCO2)C(=O)N1CCCN(C(C)=O)CC1 (stereo unspecified) | · | 1 | 1 | 6 | 1 | · | · | ·
O=Nc1c(-c2c(O)[nH]c3cc(Br)ccc23)[nH]c2ccccc12 | -4 | -4 | -3 | 1 | 59* | 23 | 54* | 36*
CCCSc1nc(C)c(-c2csc(C(C#N)=C3CCCC3)n2)cc1C#N | -3 | 10 | -7 | 5 | 44* | -5 | 38* | 25*
COc1cccc(/C=C2/SC(=O)N(CC(=O)N3CCc4ccccc4C3)C2=O)c1OCC(=O)O | -1 | -1 | -4 | 3 | 37* | -5 | 36* | 9.7*
COc1ccc(-n2c(SCC(=O)N3CCCCC3C)nnc2-c2ccncc2)cc1 (stereo unspecified) | · | 7 | 4 | -2 | 3 | · | · | ·
CS(=O)(=O)C1=NSC2=NC(=O)/C(=C\c3cccn3-c3ccccc3Cl)C(=N)N21 | -4 | -42 | -39 | 4 | 83* | -39 | 77* | 39*
CCCCCCC/C=C(\C)[C@@H](O)[C@@H](C)C(=O)N1CCC[C@@H]1C(=O)O | · | -2 | -1 | -4 | · | · | · | ·
N=C1/C(=C\c2ccc(-c3cc(Cl)cc(Cl)c3)o2)C(=O)N=C2SC=C(c3ccccc3)N12 | 0 | -11 | -2 | 1 | 37* | -13 | 38* | 22*
SMILES | TCR CD3 inh | mABHD4 FP | SIAE inh | PRMT1 inh | rCAG RNA binder | HTRA1 inhibitor | rCAG bind conf | DNA CAG counter | others
COC(=O)C1CN(Cc2cn(CCOC(C)=O)nn2)CCS(=O)(=O)N1Cc1ccc(C)cc1 (stereo unspecified) | · | 0 | -2 | 3 | 1 | · | · | ·
O=C(Cn1c(=O)c2cccn2c2cccnc21)NCCCN1CCN(c2ccc(Cl)cc2)CC1 | · | 8 | 1 | -4 | · | · | · | ·
Cc1ccc2c(c1)-c1c(cnn1CC(=O)NCCc1ccc(Cl)cc1)CO2 | · | 0 | 6 | 3 | 0 | · | · | ·
Cc1ccc(C)c(OCC(=O)Nc2ccc(C(=O)O)cc2NC(=O)COc2cc(C)ccc2C)c1 | 11 | -24 | -9 | -3 | 74* | -37 | 75* | 40*
CC(Sc1nnc(NC2CC2)s1)C(=O)Nc1ccc(N2CCOCC2)cc1 (stereo unspecified) | -6 | -2 | -7 | 0 | 1 | -4 | · | ·
O=C(Nc1ccc(S(=O)(=O)Nc2nccs2)cc1)c1cc(-c2ccccc2)nc2ccccc12 | 9 | -84 | -17 | -1 | 74* | -69 | 76* | 38*
CC(C)(C)OC(=O)N1CCC(Cc2cc(-c3cccc(Br)c3)no2)(C(=O)O)CC1 | -4 | 0 | 0 | 2 | 48* | -10 | 49* | 14* | DNA CAG DR=>30
CCN(CC)c1nc2c3c(nc4c(c3c1C#N)CC(=O)N4c1ccc(Cl)cc1)NC(C)=N2 | -1 | 19 | -7 | 7 | 60* | 35 | 52* | 23*
O=C(CN1C(=O)S/C(=C\C=C\c2ccccc2)C1=O)Nc1ccccc1C(=O)O | 2 | -39 | -19 | -3 | 77* | -51 | 84* | 52*
CCS(=O)(=O)c1c([N+](=O)[O-])ncn1C | 0 | 5 | -6 | 6 | 1 | 2 | · | ·

Screening data deposited in PubChem by The Scripps Research Institute Molecular Screening Center.
